Reference: ChEMBL document CHEMBL1123382, “Potential tumor- or organ-imaging agents. 27. Polyiodinated 1,3-disubstituted and 1,2,3-trisubstituted triacylglycerols” (J Med Chem, 1986)
“And” between values parts separate entries of the source, which are not always exact repeats. Identical values can stand only once.

Assays:
[1] = system: Rattus norvegicus; test: Biodistribution in Rat blood after 5 minutes of iv administration; type: ADME, organism-based; conditions: in vivo
How it was run: (§1)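 125I-labeled compound solubilized in normal saline with Tween-20 and given iv to rats, about 5-30 μCi (9-83 μg) per animal. Three to five rats per time point. Rats killed by exsanguination under ether anesthesia at 5 min, 30 min or 24 h. Organs minced, blotted free of blood and counted for radioiodine. Lines with "per g" are % administered dose per gram ± SEM.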

[2] = system: Rattus norvegicus; test: Compound (125I labeled) was evaluated for the total radioactivity in stacking gel at 30 min after intravenous administration.; type: functional
How it was run: (§2)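 Rat plasma taken 5 or 30 min after iv dosing of 125I-labeled compound (saline/Tween-20) and run on polyacrylamide gel electrophoresis. Gels sectioned and each section gamma-counted. Radioactivity in each band (stacking gel, lipoproteins, albumin, below-albumin) is given as % of total radioactivity applied to the gel.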

[3] = system: Rattus norvegicus; test: Compound was evaluated for the lipid soluble radioactivity extracted from rat plasma at 0.5 hr after intravenous administration.; type: functional
How it was run: (§3)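 Liver and plasma taken 0.5 or 24 h after iv dosing of 125I-labeled compound in rats (n = 3-5). Extracted by a modified Folch procedure; value is % lipid (CHCl3/MeOH)-extractable radioactivity ± SEM. Extracts run on TLC in hexane/ethyl acetate 5:2 against unlabeled standard, then 1-cm strips counted to give % parent compound.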

[4] = system: Rattus norvegicus; test: Biodistribution in Rat heart after 30 minutes of iv administration; type: ADME, organism-based; conditions: in vivo, 0.5 h; how it was run: as §1
[5] = system: Rattus norvegicus; test: Liver radioactivity after iv administration of compound (30 min) in rats; type: functional, organism-based
How it was run: (§4)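 Rats (3-5 per time point) dosed iv with about 5-30 μCi (9-83 μg) of 125I-labeled compound in saline containing Tween-20. Killed by exsanguination under ether at 5 min, 30 min or 24 h. Liver removed, minced, blotted and counted. Values are % administered dose per organ, based on each animal's actual liver weight, ± SEM.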

[6] = system: Rattus norvegicus; test: Compound was evaluated for the lipid soluble radioactivity extracted from rat liver at 0.5 hr after intravenous administration.; type: functional; how it was run: as §3
[7] = system: Rattus norvegicus; test: (§5) Biodistribution in Rat liver after 30 minutes of iv administration; type: ADME, organism-based; conditions: in vivo, 0.5 h; how it was run: as §1
[8] = system: Rattus norvegicus; test: Compound was evaluated for the lipid soluble radioactivity extracted from rat liver at 24 hr after intravenous administration.; type: functional; how it was run: as §3
[9] = system: Rattus norvegicus; test: Compound (125I labeled) was evaluated for the total radioactivity in stacking gel 5 min after intravenous administration.; type: functional; how it was run: as §2
[10] = system: Rattus norvegicus; test: Compound (125I labeled) was evaluated for the total radioactivity in high-density lipoprotein 5 min after intravenous administration.; type: functional; how it was run: as §2
[11] = system: Rattus norvegicus; test: Compound (125I labeled) was evaluated for the total radioactivity in low-density lipoprotein 5 min after intravenous administration.; type: functional; parameters: concentration or dose not given beside the values; how it was run: as §2
[12] = system: Rattus norvegicus; test: Compound (125I labeled) was evaluated for the total radioactivity in high-density lipoprotein, at 30 min after intravenous administration.; type: functional; how it was run: as §2
[13] = system: Rattus norvegicus; test: Liver radioactivity after iv administration of compound (24 h) in rats; type: functional, organism-based; how it was run: as §4
[14] = system: Rattus norvegicus; test: Compound (125I labeled) was evaluated for the total radioactivity in low-density lipoprotein, at 30 min after intravenous administration.; type: functional; how it was run: as §2
[15] = system: Rattus norvegicus; test: Evaluated for the total radioactivity in below albumin at 30 min after intravenous administration.; type: functional; how it was run: as §2
[16] = system: Rattus norvegicus; test: Biodistribution in Rat lung after 24 hours of iv administration; type: ADME, organism-based; conditions: in vivo; how it was run: as §1
[17] = system: Rattus norvegicus; test: Liver radioactivity after iv administration of compound (5 min) in rats; type: functional, organism-based; how it was run: as §4
[18] = system: Rattus norvegicus; test: Biodistribution in Rat blood after 24 hours of iv administration; type: ADME, organism-based; conditions: in vivo; how it was run: as §1
[19] = system: Rattus norvegicus; test: Biodistribution in Rat liver after 5 minutes of iv administration; type: ADME, organism-based; conditions: in vivo; how it was run: as §1
[20] = system: Rattus norvegicus; test: Compound was evaluated for the lipid soluble radioactivity extracted from rat plasma at 24 hr after intravenous administration.; type: functional; how it was run: as §3
[21] = system: Rattus norvegicus; test: Compound (125I labeled) was evaluated for the total radioactivity in albumin at 30 min after intravenous administration.; type: functional; parameters: concentration or dose not given beside the values; how it was run: as §2
[22] = system: Rattus norvegicus; test: Compound (125I labeled) was evaluated for the total radioactivity in albumin 5 min after intravenous administration.; type: functional; parameters: concentration or dose not given beside the values; how it was run: as §2
[23] = system: Rattus norvegicus; test: Biodistribution in Rat lung after 30 minutes of iv administration; type: ADME, organism-based; conditions: in vivo, 0.5 h; how it was run: as §1
[24] = system: Rattus norvegicus; test: Biodistribution in Rat blood after 30 minutes of iv administration; type: ADME, organism-based; conditions: in vivo, 0.5 h; how it was run: as §1
[25] = system: Rattus norvegicus; test: Biodistribution in Rat liver after 24 hours of iv administration; type: ADME, organism-based; conditions: in vivo; how it was run: as §1
[26] = system: Rattus norvegicus; test: Biodistribution in Rat heart after 24 hours of iv administration; type: ADME, organism-based; conditions: in vivo; how it was run: as §1
[27] = system: Rattus norvegicus; test: as §5; type: ADME, organism-based; conditions: in vivo, 0.5 h; how it was run: as §1; remark: listed apart in the source
[28] = system: Rattus norvegicus; test: Biodistribution in Rat lung after 5 minutes of iv administration; type: ADME, organism-based; conditions: in vivo; how it was run: as §1
[29] = system: Rattus norvegicus; test: Biodistribution in Rat heart after 5 minutes of iv administration; type: ADME, organism-based; conditions: in vivo; how it was run: as §1
[30] = system: Rattus norvegicus; test: Biodistribution in Rat lung after 24 hours of iv administration; per g of tissue; type: ADME, organism-based; conditions: in vivo; how it was run: as §1
[31] = system: Rattus norvegicus; test: Biodistribution in Rat liver after 24 hours of iv administration; per g of tissue; type: ADME, organism-based; conditions: in vivo; how it was run: as §1
[32] = system: Rattus norvegicus; test: (§6) Biodistribution in Rat liver after 30 minutes of iv administration; per g of tissue; type: ADME, organism-based; conditions: in vivo, 0.5 h; how it was run: as §1
[33] = system: Rattus norvegicus; test: Biodistribution in Rat liver after 5 minutes of iv administration; per g of tissue; type: ADME, organism-based; conditions: in vivo; how it was run: as §1
[34] = system: Rattus norvegicus; test: Biodistribution in Rat heart after 24 hours of iv administration; per g of tissue; type: ADME, organism-based; conditions: in vivo; how it was run: as §1
[35] = system: Rattus norvegicus; test: as §6; type: ADME, organism-based; conditions: in vivo, 0.5 h; how it was run: as §1; remark: listed apart in the source
[36] = system: Rattus norvegicus; test: Biodistribution in Rat blood after 24 hours of iv administration; per g of tissue; type: ADME, organism-based; conditions: in vivo; how it was run: as §1
[37] = system: Rattus norvegicus; test: Biodistribution in Rat blood after 30 minutes of iv administration; per g of tissue; type: ADME, organism-based; conditions: in vivo, 0.5 h; how it was run: as §1
[38] = system: Rattus norvegicus; test: Biodistribution in Rat lung after 5 minutes of iv administration; per g of tissue; type: ADME, organism-based; conditions: in vivo; how it was run: as §1
[39] = system: Rattus norvegicus; test: Biodistribution in Rat lung after 30 minutes of iv administration; per g of tissue; type: ADME, organism-based; conditions: in vivo, 0.5 h; how it was run: as §1
[40] = system: Rattus norvegicus; test: Biodistribution in Rat heart after 5 minutes of iv administration; per g of tissue; type: ADME, organism-based; conditions: in vivo; how it was run: as §1
[41] = system: Rattus norvegicus; test: Biodistribution in Rat heart after 30 minutes of iv administration; per g of tissue; type: ADME, organism-based; conditions: in vivo, 0.5 h; how it was run: as §1
[42] = system: Rattus norvegicus; test: Biodistribution in Rat blood after 5 minutes of iv administration; per g of tissue; type: ADME, organism-based; conditions: in vivo; how it was run: as §1

CCCCCCCCCCCCCCCC(=O)OC(COC(=O)CCCCCCCCCCCc1c(I)cc(I)c(N)c1I)COC(=O)CCCCCCCCCCCc1c(I)cc(I)c(N)c1I showed a Biodistribution [1] of 2.74%, a Total radioactivity [2] of 8.6% and an Extracted [3] of 64.6%. It also gave a Parent compound [3] of 11.3%, a Biodistribution [4] of 1.06% and a Radioactivity [5] of 30.7. The Extracted [6] was 64.2%, the Parent compound [6] was 28.1% and the Biodistribution [7] was 4.24%. For the same compound, the Extracted [8] was 81.7%, the Parent compound [8] was 44.9% and the Total radioactivity [9] was 61.6%. The Total radioactivity [10] was 12%, the Total radioactivity [11] was 8.2% and the Total radioactivity [12] was 25.7%. For the same compound, the Radioactivity [13] was 7.73, the Total radioactivity [14] was 12.1% and the Total radioactivity [15] was 3.4% and 3.1%. It also gave a Biodistribution [16] of 0.12%, a Radioactivity [17] of 43.4 and a Biodistribution [18] of 0.1%. For the same compound, the Biodistribution [19] was 0.64% and 5.84%, the Extracted [20] was 52% and the Parent compound [20] was 25.3%. For the same compound, the Total radioactivity [21] was 50.7%, the Total radioactivity [22] was 14.8% and the Biodistribution [23] was 0.73%. For the same compound, the Biodistribution [24] was 1.49%, the Biodistribution [25] was 0.14% and 1.06% and the Biodistribution [26] was 0.12%. For the same compound, the Biodistribution [27] was 4.24%, the Biodistribution [28] was 1.38% and the Biodistribution [29] was 1.43%.

Work on CCCCCCCCCCCCCCCC(=O)OC(COC(=O)C(CC)Cc1c(I)cc(I)c(N)c1I)COC(=O)C(CC)Cc1c(I)cc(I)c(N)c1I (stereo unspecified) yielded a Biodistribution [30] of 0.33%, a Total radioactivity [2] of 6.8% and an Extracted [3] of 86%. The Parent compound [3] was 82.6%, the Biodistribution [31] was 0.26% and 0.33% and the Biodistribution [32] was 4.54%. For the same compound, the Radioactivity [5] was 30.2, the Extracted [6] was 88.4% and the Parent compound [6] was 86%. For the same compound, the Biodistribution [33] was 0.84% and 2.9%, the Extracted [8] was 93.9% and the Parent compound [8] was 91.7%. The Biodistribution [34] was 0.21%, the Biodistribution [35] was 4.54% and the Total radioactivity [9] was 6.2%. The Total radioactivity [10] was 55.1%, the Biodistribution [36] was 0.54% and the Total radioactivity [11] was 35.4%. For the same compound, the Total radioactivity [12] was 59.7%, the Radioactivity [13] was 52.1 and the Total radioactivity [14] was 29.7%. The Total radioactivity [15] was 0.1% and 0.3%, the Biodistribution [37] was 5.17% and the Radioactivity [17] was 18.4. For the same compound, the Biodistribution [38] was 1.49%, the Biodistribution [39] was 1.1% and the Extracted [20] was 82.1%. The Parent compound [20] was 77.4%, the Biodistribution [40] was 0.87% and the Biodistribution [41] was 0.66%. The Total radioactivity [21] was 3.4%, the Total radioactivity [22] was 3.2% and the Biodistribution [42] was 7.44%.
